15 molecules from ChEMBL document CHEMBL2417490, “Synthesis and biological evaluation of pyrazolo[4,3-d]pyrimidine analogues” (Eur J Med Chem, 2013) can be followed below.

Experiment [1] in a line: Cytotoxicity against human 7221 cells assessed as inhibition of cell replication after 72 hrs by MTT assay. The format is functional, cell-based. The gist of the method:
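7221 hepatoma cells, harvested in log phase with 0.05% trypsin/1 mM EDTA and grown at 37 °C in 5% CO₂, were plated, grown overnight and then exposed to a concentration series (final DMSO <0.1%). MTT was added for 4 h and absorbance read at 570 nm. IC₅₀ came from probit analysis.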
(In general: Formazan colour is commonly taken as a measure of viable cells.)

A short description of experiment [2]: Cytotoxicity against human 7402 cells assessed as inhibition of cell replication after 72 hrs by MTT assay. Format: functional, cell-based. The gist of the method: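 7402 hepatoma cells, harvested in log phase with 0.05% trypsin/1 mM EDTA and grown at 37 °C in 5% CO₂, were seeded at 1 × 10⁵ cells/mL, grown overnight and then exposed to a concentration series (final DMSO <0.1%). MTT was added for 4 h and absorbance read at 570 nm. IC₅₀ came from probit analysis.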

The target in experiment [3] is Xanthine dehydrogenase/oxidase (Homo sapiens, UniProt P47989). Kind of experiment: Inhibition of xanthine oxidase (unknown origin) using xanthine as substrate assessed as uric acid formation preincubated for 5 mins followed by substrate addition measured every minute up to 8 mins by spectrophotometric analysis.
Chain of Xanthine dehydrogenase/oxidase (P47989 whole entry): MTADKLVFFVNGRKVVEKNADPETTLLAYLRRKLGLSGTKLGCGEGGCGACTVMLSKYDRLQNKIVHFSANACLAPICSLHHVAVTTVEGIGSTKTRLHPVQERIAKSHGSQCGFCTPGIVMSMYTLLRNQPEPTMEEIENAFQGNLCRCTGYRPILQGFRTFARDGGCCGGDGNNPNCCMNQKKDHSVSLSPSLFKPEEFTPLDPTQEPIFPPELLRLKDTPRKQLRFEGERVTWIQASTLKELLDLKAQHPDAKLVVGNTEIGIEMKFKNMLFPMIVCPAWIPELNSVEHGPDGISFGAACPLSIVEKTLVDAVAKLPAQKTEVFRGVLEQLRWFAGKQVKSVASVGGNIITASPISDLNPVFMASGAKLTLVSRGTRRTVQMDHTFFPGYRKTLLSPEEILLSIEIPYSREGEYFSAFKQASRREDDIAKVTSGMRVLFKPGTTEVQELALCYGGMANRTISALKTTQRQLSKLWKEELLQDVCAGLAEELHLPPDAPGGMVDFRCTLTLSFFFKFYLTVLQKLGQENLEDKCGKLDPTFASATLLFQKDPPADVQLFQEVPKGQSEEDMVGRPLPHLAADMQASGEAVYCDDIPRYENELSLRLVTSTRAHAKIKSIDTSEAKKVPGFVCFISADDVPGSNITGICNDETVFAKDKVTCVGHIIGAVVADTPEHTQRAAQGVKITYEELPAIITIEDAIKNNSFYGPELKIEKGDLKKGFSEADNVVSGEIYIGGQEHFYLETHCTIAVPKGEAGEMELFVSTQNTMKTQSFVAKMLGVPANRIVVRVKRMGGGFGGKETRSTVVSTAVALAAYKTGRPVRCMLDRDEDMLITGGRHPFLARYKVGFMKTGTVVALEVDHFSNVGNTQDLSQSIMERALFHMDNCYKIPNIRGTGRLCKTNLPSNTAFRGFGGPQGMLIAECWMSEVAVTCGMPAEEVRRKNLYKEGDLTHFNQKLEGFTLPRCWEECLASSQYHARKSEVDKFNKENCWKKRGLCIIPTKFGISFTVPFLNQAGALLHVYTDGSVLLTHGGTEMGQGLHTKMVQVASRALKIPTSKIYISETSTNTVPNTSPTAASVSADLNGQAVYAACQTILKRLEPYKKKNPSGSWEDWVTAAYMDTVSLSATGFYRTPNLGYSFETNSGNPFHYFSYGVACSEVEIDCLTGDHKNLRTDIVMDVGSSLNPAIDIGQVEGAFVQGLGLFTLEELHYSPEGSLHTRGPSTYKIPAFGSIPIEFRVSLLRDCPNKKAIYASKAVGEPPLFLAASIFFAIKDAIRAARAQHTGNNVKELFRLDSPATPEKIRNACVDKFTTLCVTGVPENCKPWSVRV

As a reminder, the IC50 is the concentration that inhibits the measured activity by half.

Structures are written as SMILES. ≈ marks a conversion by molar mass, not a printed value.

Regarding `CCOC(=O)Cn1ncc2c(Nc3ccc(N)cc3)ncnc21`, the concentration for half-maximal inhibition (IC50) in experiment [1] and in experiment [2] was greater than 64 µg/mL throughout.

Consider `O=C(O)Cn1ncc2c(Nc3ccc(NS(=O)(=O)c4ccccc4)cc3)ncnc21`, for which the IC50 in experiment [3] (read-out: IC50 (converted)) was 144 µM; in experiment [1], greater than 100 µg/mL; in experiment [2], greater than 100 µg/mL.

Regarding `CCOC(=O)Cn1ncc2c(Nc3ccc(NC(C)=O)cc3)ncnc21`, the IC50 in experiment [3] (read-out: IC50 (converted)) was 109 µM; in experiment [1] it was greater than 64 µg/mL; in experiment [2], greater than 64 µg/mL.

As for `CCOC(=O)Cn1ncc2c(Nc3ccc(NS(=O)(=O)c4ccc(Br)cc4)cc3)ncnc21`, the IC50 result was “Not Active” in experiment [3], greater than 64 µg/mL in experiment [1] and greater than 64 µg/mL in experiment [2].

Regarding `CCOC(=O)Cn1ncc2c(Nc3ccc(NC(=O)CCl)cc3)ncnc21`, the IC50 in experiment [1] is 3.51 µg/mL (≈ 9.03 µM); in experiment [2], 7.27 µg/mL (≈ 18.7 µM).

As to `CCOC(=O)Cn1ncc2c(Nc3ccc(NC(=O)c4ccccc4)cc3)ncnc21`, the IC50 in experiment [3] (read-out: IC50 (converted)) was 81.9 µM; in experiment [1], greater than 100 µg/mL; in experiment [2], greater than 100 µg/mL.

For `CCOC(=O)Cn1ncc2c(Nc3ccc(NS(=O)(=O)c4ccc([N+](=O)[O-])cc4)cc3)ncnc21`, the half-maximal inhibitory concentration (IC50) was greater than 201 µM in experiment [3] (read-out: IC50 (converted)), greater than 64 µg/mL in experiment [1] and greater than 64 µg/mL in experiment [2].

Consider `O=C(O)Cn1ncc2c(Nc3ccc(NC(=O)CCl)cc3)ncnc21`, for which the IC50 in experiment [3] (read-out: IC50 (converted)) was 102 µM; in experiment [1], greater than 100 µg/mL; in experiment [2], greater than 100 µg/mL.

Turning to `O=C(O)Cn1ncc2c(Nc3ccc(NS(=O)(=O)c4ccc([N+](=O)[O-])cc4)cc3)ncnc21`, the values for the IC50 in experiment [3] (read-out: IC50 (converted)), in experiment [1] and in experiment [2] were 190 µM, greater than 100 µg/mL and greater than 100 µg/mL, respectively.

For `O=C(O)Cn1ncc2c(Nc3ccc(NC(=O)c4ccccc4)cc3)ncnc21`, the IC50 in experiment [3] (read-out: IC50 (converted)) was 104 µM; in experiment [1] it was greater than 100 µg/mL; in experiment [2] it was greater than 100 µg/mL.

Regarding `CCOC(=O)Cn1ncc2c(Cl)ncnc21`, the half-maximal inhibitory concentration (IC50) entry in experiment [3] is “Not Active”; in experiment [1], greater than 100 µg/mL; in experiment [2] it was greater than 100 µg/mL.

For the molecule `CCOC(=O)Cn1ncc2c(Nc3ccc(NS(=O)(=O)c4ccccc4)cc3)ncnc21`, the IC50 in experiment [3] (read-out: IC50 (converted)) was 172 µM; in experiment [1], greater than 100 µg/mL; in experiment [2] it was greater than 100 µg/mL.

For `O=C(O)Cn1ncc2c(Nc3ccc(NS(=O)(=O)c4ccc(Br)cc4)cc3)ncnc21`, the concentration for half-maximal inhibition (IC50) was greater than 199 µM in experiment [3] (read-out: IC50 (converted)), greater than 64 µg/mL in experiment [1] and greater than 64 µg/mL in experiment [2].

Consider `C=CCNC1=C2C[C@@H](C)C[C@H](OC)[C@H](O)[C@@H](C)/C=C(\C)[C@H](OC(N)=O)[C@@H](OC)/C=C\C=C(/C)C(=O)NC(=CC1=O)C2=O` (stereo in doubt) [TANESPIMYCIN], for which the IC50 in experiment [1] was 5.77 µg/mL (≈ 9.85 µM); in experiment [2], 7.27 µg/mL (≈ 12.4 µM).

As to `CC(=O)Nc1ccc(Nc2ncnc3c2cnn3CC(=O)O)cc1`, the IC50 in experiment [3] (read-out: IC50 (converted)) was 103 µM; in experiment [1], greater than 64 µg/mL; in experiment [2], greater than 64 µg/mL.
